Data published in paper PMC11588060 (Proceedings of the National Academy of Sciences of the …, 2024).
Structures can show the parent of a compound that is named as a salt. Where two headings read alike, the source gives them in different places. One block for each compound: values may come before it.

How the values were obtained:
SfnG [1] = biological target: T1, SfnG (Pseudomonas fluorescens, UniProt Q3KC85); assay: Mixed dialkylsulfone monooxygenation endpoint assay; format: biochemical; settings: 1 mM substrate, 8 µM SfnG, 1 µM MsuE, 500 µM NADH, 2 µM FMN, 30 °C, 80 min
T1 sequence (Q3KC85 1-364): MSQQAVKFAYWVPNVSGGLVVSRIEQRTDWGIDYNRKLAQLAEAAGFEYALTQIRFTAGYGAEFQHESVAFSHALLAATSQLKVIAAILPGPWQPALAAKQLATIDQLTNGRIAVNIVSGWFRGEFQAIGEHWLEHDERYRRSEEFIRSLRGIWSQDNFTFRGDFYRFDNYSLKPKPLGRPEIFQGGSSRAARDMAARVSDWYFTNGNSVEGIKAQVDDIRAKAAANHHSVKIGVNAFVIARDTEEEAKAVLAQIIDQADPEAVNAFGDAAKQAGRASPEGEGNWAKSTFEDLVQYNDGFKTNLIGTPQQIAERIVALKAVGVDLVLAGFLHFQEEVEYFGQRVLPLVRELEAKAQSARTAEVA

MsuE = biological target: T2, MsuE (Pseudomonas fluorescens, UniProt Q3K9A2); assay: Fluorometric equilibrium titration of MsuE with oxidized FMN; format: binding
T2 sequence (Q3K9A2 1-187): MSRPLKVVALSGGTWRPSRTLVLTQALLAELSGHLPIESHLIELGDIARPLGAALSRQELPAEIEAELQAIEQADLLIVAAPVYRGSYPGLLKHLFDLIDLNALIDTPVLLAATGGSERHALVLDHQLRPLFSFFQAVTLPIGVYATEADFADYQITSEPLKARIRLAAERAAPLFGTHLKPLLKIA
Outline: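 Recombinant P. fluorescens enzyme titrated at equilibrium with oxidized FMN, binding followed by intrinsic protein fluorescence on a spectrofluorometer. FMN range: 0.2 µM to 400 µM for MsuC and MsuD, 0.033 µM to 260 µM for MsuE. The fit gave KD, total enzyme and R2. Values are ±SD from three assay replicates.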

SfnG [2] = biological target: T1, SfnG; assay: Surface plasmon resonance flavin binding assay, SfnG captured on NTA sensor chip
SsuD = settings: read-out: KD for FMN binding; E. coli SsuD; cited from earlier work
SfnG [3] = settings: cited from earlier work

- product(s) of conversion by SfnG (1H NMR endpoint assay) (SfnG [1]): ethanesulfinate
Structure (SMILES): CCS(=O)(=O)CC [diethylsulfone]

- Kd (MsuE): 540 ± 60 nM
- koff (SfnG [2]): 0.42 s⁻¹
- fold decrease in KD by SPR with 1% (v/v) DMSO in the running buffer (SfnG [2]; FMN binding to SfnG, with 1% (v/v) DMSO versus without): 2.7 fold
- koff (SfnG [2]; read-out: koff rate constant with DMSO2 in the running buffer): 0.00836 s⁻¹
Structure (SMILES): Cc1cc2nc3c(=O)[nH]c(=O)nc-3n(C[C@H](O)[C@H](O)[C@H](O)COP(=O)(O)O)c2cc1C [FMN, riboflavin 5´-monophosphate sodium salt]
- Kd (SsuD): 10 µM

Structure (SMILES): C[S+](C)[O-] [DMSO]
- SfnG activity against the compound (SfnG [3]): not active
